Ki and Recovery data for 17 compounds are collected here from ChEMBL document CHEMBL1135539, “Synthesis of ketone analogues of prolyl and pipecolyl ester FKBP12 ligands” (J Med Chem, 2002).

The target in test [1] is Peptidyl-prolyl cis-trans isomerase FKBP1A (Rattus norvegicus, UniProt Q62658). Briefly: In vitro inhibition of rotamase activity of FK506 binding protein 12.
Test [2] relates to Mus musculus. Kind of test: Concurrent % recovery of striatal dopaminergic innervation relative to MPTP-treated mice after subcutaneous administration at dose of 4 mg/kg. Type of test: functional, organism-based. The arrangement: dose 4 mg/kg. Summed up:
(§1)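 Mice lesioned with the dopaminergic neurotoxin MPTP, following an earlier-described protocol. The endpoint is striatal dopaminergic innervation. Drug is given either concurrently with MPTP or after the lesion. Values are expressed as % recovery relative to MPTP-lesioned animals that received no test drug.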

The subject of test [3] is Mus musculus. Briefly: Post-MPTP % recovery of striatal dopaminergic innervation relative to MPTP-treated mice after peroral administration at dose of 10 mg/kg. The arrangement: dose 10 mg/kg. Format: functional, organism-based. The gist of the method: as §1

The term Ki denotes a measure of affinity in units of concentration, obtained from inhibition or displacement. High values mean lower affinity, low ones higher affinity.

Chain of Peptidyl-prolyl cis-trans isomerase FKBP1A (Q62658 whole entry): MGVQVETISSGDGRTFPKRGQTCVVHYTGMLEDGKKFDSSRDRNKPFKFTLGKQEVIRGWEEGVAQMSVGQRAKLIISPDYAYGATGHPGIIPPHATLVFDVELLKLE

Compound `CCC(C)(C)C(=O)C(=O)N1CCC[C@H]1C(=O)OCCCc1cccnc1` [GPI-1046] came in with a Ki in test [1] of 0.0075 µM. Also, the Recovery with Mus musculus [2] turned out to be 39%; in the test on Mus musculus [3] it was 35%.

As for `O=C(C(=O)N1CCC[C@H]1C(=O)CCCCc1ccccc1)c1ccccc1`, affinity in test [1] was put at a Ki of 10 µM.

The compound `CCC(C)(C)C(=O)C(=O)N1CCCC[C@H]1C(=O)CCCCCc1cccnc1` yielded a Ki in test [1] of 0.9 µM.

`CCC(C)(C)C(=O)C(=O)N1CCC[C@H]1C(=O)CCCCc1cccnc1`: the Recovery in the test with Mus musculus [2] was 38%; in the test with Mus musculus [3] it was 34%.

For the compound `CCC(C)(C)C(=O)C(=O)N1CCC[C@H]1C(=O)CCCCc1c(F)c(F)c(C(F)(F)F)c(F)c1F`, the affinity in test [1] corresponds to a Ki of 0.13 µM. For the same compound, the figures for the Recovery in the test with Mus musculus [2] and in the test on Mus musculus [3] were 7% and 27%, respectively.

`CC(C)(C)C(=O)C(=O)N1CCC[C@H]1C(=O)CCCc1ccccc1` showed a Ki in test [1] of 0.18 µM. For the same compound, the Recovery in the test on Mus musculus [2] was determined as 34%; in the test on Mus musculus [3] it was 35%.

In test [1], `O=C(C(=O)N1CCC[C@H]1C(=O)CCCCc1ccccc1)C1CCCCC1` showed a Ki of 0.31 µM. Besides, the results for the Recovery in the test on Mus musculus [2] and with Mus musculus [3] were 37.6% and 62.2%, respectively.

As for `CCC(C)(C)C(=O)C(=O)N1CCCC[C@H]1C(=O)CCCCCc1ccccc1`, the affinity in test [1], expressed as Ki, was 3 µM. This compound also showed a Recovery with Mus musculus [2] of 46.3%.

Consider `CCCCC(=O)[C@@H]1CCCN1C(=O)C(=O)C(C)(C)CC`, for which the Ki in test [1] came to 2 µM. This counts as single-digit micromolar.

In test [1], `CCC(C)(C)C(=O)C(=O)N1CCCC[C@H]1C(=O)CCCCc1ccccc1` had a Ki of 0.79 µM. Compared with the last compound, the Ki is about 2.5-fold lower.

In turn, `CCCCC(=O)[C@@H]1CCCCN1C(=O)C(=O)C(C)(C)CC` yielded a Ki in test [1] of 3.4 µM. This Ki lies about 4.3-fold higher than the previous one.

Consider `CCC(C)(C)C(=O)C(=O)N1CCC[C@H]1C(=O)CCCCCc1ccccc1`, for which the Ki in test [1] amounted to 3.8 µM. Further, the Recovery in the test with Mus musculus [2] stood at 46%; with Mus musculus [3], 48%.

On to `CC(C)(C)C(=O)C(=O)N1CCCC[C@H]1C(=O)CCCCCc1ccccc1`, for which the affinity in test [1], expressed as Ki, was 0.29 µM. In addition, the figures for the Recovery with Mus musculus [2] and in the test with Mus musculus [3] were 50% and 36%, respectively.

On to `CCC(C)(C)C(=O)C(=O)N1CCC[C@H]1C(=O)CCCCc1ccccc1`, for which the Ki in test [1] amounted to 0.03 µM. The Recovery with Mus musculus [2] is 22.5%.

In turn, `CCC(C)(C)C(=O)C(=O)N1CCC[C@H]1C(=O)CCCCc1ccc(O)cc1` yielded a Ki in test [1] of 0.24 µM. Besides, the Recovery with Mus musculus [3] was 33.5%.

In turn, `CCC(C)(C)C(=O)C(=O)N1CCCC[C@H]1C(=O)CCCc1ccccc1` registered a Ki in test [1] of 10 µM.

In test [1], `CCC(C)(C)C(=O)C(=O)N1CCC[C@H]1C(=O)CCCC(c1ccc(F)cc1)c1ccc(F)cc1` showed a Ki of 0.46 µM. Also, the Recovery worked out at 41% in the test on Mus musculus [2] and 54% with Mus musculus [3].
